Experimental data: ChEMBL document CHEMBL1131450, “Synthesis and antitumor evaluation of 2,5-disubstituted-indazolo[4, 3-gh]isoquinolin-6(2H)-ones (9-aza-anthrapyrazoles)” (J Med Chem, 1998)
Values after ≈ are worked out from the molar mass of the structure shown.

Columns and labels:
LoVo [1] = experiment: In vitro cytotoxicity on human colon adenocarcinoma (LoVo ) tumor cell line.; type: functional, cell-based
MX1 [2] = experiment: In vivo antitumor activity was measured on MX-1 human mammary carcinoma cells. TWI%=tumor weight inhibition. Optimal dose 130 mg/kg/day.; type: functional
P388 [3] = experiment: In vivo antitumor activity was measured on systemic P388 murine leukemia cells. Optimal dose 120 mg/kg/day.; type: functional, Mus musculus
Outline: (§1)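 CD2F1 male mice given 10⁶ P388 leukemia cells iv (day 0); drug given iv on days 1, 4 and 7. Survival expressed as T/C% = median survival time of treated / median survival of controls × 100, reported at optimal dose (mg/kg/day) or maximum tested dose.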

LoVo/Dx (Homo sapiens) = experiment: cells
P388 [4] = experiment: In vivo antitumor activity was measured on systemic P388 murine leukemia cells. Optimal dose 4 mg/kg/day.; type: functional, Mus musculus; outline: as §1
LoVo [5] = experiment: Resistance index measured as the ratio of IC50 of LoVo/Dx cell line to that of LoVo cell line.; type: functional, Homo sapiens
MX1 [6] = experiment: In vivo antitumor activity was measured on MX-1 human mammary carcinoma cells. TWI%=tumor weight inhibition. Optimal dose 9 mg/kg/day.; type: functional
MX1 [7] = experiment: In vivo antitumor activity was measured on MX-1 human mammary carcinoma cells. TWI%=tumor weight inhibition. Optimal dose 40 mg/kg/day.; type: functional
P388 [8] = experiment: In vivo antitumor activity was measured on systemic P388 murine leukemia cells. Maximum tested dose 12 mg/kg/day.; type: functional, Mus musculus; outline: as §1
MX1 [9] = experiment: In vivo antitumor activity was measured on MX-1 human mammary carcinoma cells. TWI%=tumor weight inhibition. Optimal dose 90 mg/kg/day.; type: functional
P388 [10] = experiment: In vivo antitumor activity was measured on systemic P388 murine leukemia cells. Maximum tested dose 40 mg/kg/day.; type: functional, Mus musculus; outline: as §1
MX1 [11] = experiment: In vivo antitumor activity was measured on MX-1 human mammary carcinoma cells. TWI%=tumor weight inhibition. Optimal dose 20 mg/kg/day.; type: functional
P388 [12] = type: functional, Mus musculus
MX1 [13] = experiment: In vivo antitumor activity was measured on MX-1 human mammary carcinoma cells. TWI%=tumor weight inhibition. Optimal dose 18 mg/kg/day.; type: functional
P388 [14] = experiment: In vivo antitumor activity was measured on systemic P388 murine leukemia cells. Maximum tested dose 18 mg/kg/day.; type: functional, Mus musculus; outline: as §1
MX1 [15] = experiment: In vivo antitumor activity was measured on MX-1 human mammary carcinoma cells. TWI%=tumor weight inhibition. Maximum tested dose 90 mg/kg/day.; type: functional
MX1 [16] = experiment: In vivo antitumor activity was measured on MX-1 human mammary carcinoma cells. TWI%=tumor weight inhibition. Optimal dose at 3 mg/kg/day; type: functional
P388 [17] = experiment: In vivo antitumor activity was measured on systemic P388 murine leukemia cells. Optimal dose at 3 mg/kg/day; type: functional, Mus musculus; outline: as §1
MX1 [18] = experiment: In vivo antitumor activity was measured on MX-1 human mammary carcinoma cells. TWI%=tumor weight inhibition. Optimal dose 12 mg/kg/day.; type: functional
MX1 [19] = experiment: In vivo antitumor activity was measured on MX-1 human mammary carcinoma cells. TWI%=tumor weight inhibition. Optimal dose 2 mg/kg/day.; type: functional
MX1 [20] = experiment: In vivo antitumor activity was measured on MX-1 human mammary carcinoma cells. TWI%=tumor weight inhibition. Optimal dose 150 mg/kg/day.; type: functional
P388 [21] = experiment: In vivo antitumor activity was measured on systemic P388 murine leukemia cells. Optimal dose 7.5 mg/kg/day.; type: functional, Mus musculus; outline: as §1
MX1 [22] = experiment: In vivo antitumor activity was measured on MX-1 human mammary carcinoma cells. TWI%=tumor weight inhibition. Optimal dose 10 mg/kg/day.; type: functional
MX1 [23] = experiment: In vivo antitumor activity was measured on MX-1 human mammary carcinoma cells. TWI%=tumor weight inhibition. Optimal dose 17.5 mg/kg/day.; type: functional
P388 [24] = experiment: In vivo antitumor activity was measured on systemic P388 murine leukemia cells. Optimal dose 75 mg/kg/day.; type: functional, Mus musculus; details: in the assay text read “7.5 mg/kg/day” for “75 mg/kg/day”; outline: as §1

Row | Compound | IC50 (LoVo [1]) [µg/mL] | IC50 (LoVo/Dx (Homo sapiens)) [µg/mL] | RI (LoVo [5]) | other results
1 | O=C1c2ccncc2-c2nn(CCNCCO)c3ccc(NCCN(CCO)CCO)c1c23 | > 100 | > 100 | – | TWI (MX1 [2]): 45%; T/C (P388 [3]): 111%
2 | CCN(CC)CCNc1ccc2c3c(nn2CCN(C)C)-c2cnccc2C(=O)c13 | 0.37 (≈ 0.91 µM) | 0.83 (≈ 2.04 µM) | 2.2 | T/C (P388 [4]): 175%; TWI (MX1 [6]): 35%
3 | CCN(CC)CCNc1ccc2c3c(nn2CCN)-c2cnccc2C(=O)c13 | 0.52 (≈ 1.37 µM) | 15.7 (≈ 41.5 µM) | 30 | TWI (MX1 [7]): 51%; T/C (P388 [8]): 147%
4 | CN(C)CCNc1ccc2c3c(nn2CCO)-c2cnccc2C(=O)c13 | 18.5 (≈ 52.6 µM) | > 100 | >5.4 | TWI (MX1 [9]): 16%; T/C (P388 [10]): 112%
5 | NCCNc1ccc2c3c(nn2CCNCCO)-c2cnccc2C(=O)c13 | 2.17 (≈ 5.92 µM) | > 100 | >46 | TWI (MX1 [11]): 74%; T/C (P388 [12]): 175%
6 | CN(C)CCn1nc2c3c(c(NCCN4CCNCC4)ccc31)C(=O)c1ccncc1-2 | 4.83 (≈ 11.5 µM) | > 100 | 21 | TWI (MX1 [13]): 14%; T/C (P388 [14]): 113%
7 | CN(C)CCCNc1ccc2c3c(nn2CCN(C)C)-c2cnccc2C(=O)c13 | 0.33 (≈ 0.841 µM) | 2.13 (≈ 5.43 µM) | 6.4 | TWI (MX1 [15]): 141%; T/C (P388 [10]): 138%
8 | CN(C)CCn1nc2c3c(c(NCCN(CCO)CCO)ccc31)C(=O)c1ccncc1-2 | 2.13 (≈ 4.86 µM) | > 100 | >47 | TWI (MX1 [9]): 97%; T/C (P388 [10]): 175%
9 | O=C1c2c(O)ccc(O)c2C(=O)c2c(NCCNCCO)ccc(NCCNCCO)c21 [MITOXANTRONE] | 0.024 (≈ 0.054 µM) | 0.67 (≈ 1.51 µM) | 28 | TWI (MX1 [16]): 57%; T/C (P388 [17]): 197%
10 | CN(C)CCn1nc2c3c(c(NCCN(C)CCO)ccc31)C(=O)c1ccncc1-2 | 0.049 (≈ 0.12 µM) | 1.55 (≈ 3.79 µM) | 31.6 | T/C (P388 [12]): 280%; TWI (MX1 [18]): 75%
11 | CN(C)CCNc1ccc2c3c(nn2CCN(C)C)-c2cnccc2C(=O)c13 | 0.35 (≈ 0.925 µM) | 1 (≈ 2.64 µM) | 2.8 | TWI (MX1 [19]): 56%; T/C (P388 [4]): 381%
12 | NCCn1nc2c3c(c(NCCN(CCO)CCO)ccc31)C(=O)c1ccncc1-2 | 46.4 (≈ 113 µM) | > 100 | 2.1 | TWI (MX1 [20]): 50%; T/C (P388 [21]): 194%
13 | CN(C)CCn1nc2c3c(c(NCCO)ccc31)C(=O)c1ccncc1-2 | 0.32 (≈ 0.911 µM) | 13.6 (≈ 38.7 µM) | 42.5 | TWI (MX1 [7]): 97%; T/C (P388 [10]; in the assay text read “Maximum tested dose 12 mg/kg/day” for “Maximum tested dose 40 mg/kg/day”): 167%
14 | CN(C)CCCn1nc2c3c(c(NCCNCCO)ccc31)C(=O)c1ccncc1-2 | 0.3 (≈ 0.734 µM) | 90 (≈ 220 µM) | 300 | TWI (MX1 [22]): 98%; T/C (P388 [21]): 166%
15 | NCCn1nc2c3c(c(NCCN4CCOCC4)ccc31)C(=O)c1ccncc1-2 | 1.76 (≈ 4.48 µM) | > 100 | >57 | TWI (MX1 [7]): 32%; T/C (P388 [10]): 129%
16 | CNCCNc1ccc2c3c(nn2CCNCCO)-c2cnccc2C(=O)c13 [NORTOPIXANTRONE] | 0.54 (≈ 1.42 µM) | > 100 | >185 | TWI (MX1 [23]): 96%; T/C (P388 [24]): 167%
